Key:
ABCG2 [1] = molecular target: T1, ABCG2 (Homo sapiens, UniProt Q9UNQ0); assay: Inhibition of recombinant human GFP-fused ABCG2 expressed in MDCK2 cells assessed as reduction in Hoechst 33342 efflux at […] preincubated for 30 mins followed by Hoechst 33342 addition measured immediately at 60 sec time interval for 120 mins by fluorescence assay relative to Ko143; type: cell-based; details: MDCK2 cells expressing recombinant GFP-fused human ABCG2, probe Hoechst 33342, read-out: Imax
T1 sequence (Q9UNQ0 whole entry): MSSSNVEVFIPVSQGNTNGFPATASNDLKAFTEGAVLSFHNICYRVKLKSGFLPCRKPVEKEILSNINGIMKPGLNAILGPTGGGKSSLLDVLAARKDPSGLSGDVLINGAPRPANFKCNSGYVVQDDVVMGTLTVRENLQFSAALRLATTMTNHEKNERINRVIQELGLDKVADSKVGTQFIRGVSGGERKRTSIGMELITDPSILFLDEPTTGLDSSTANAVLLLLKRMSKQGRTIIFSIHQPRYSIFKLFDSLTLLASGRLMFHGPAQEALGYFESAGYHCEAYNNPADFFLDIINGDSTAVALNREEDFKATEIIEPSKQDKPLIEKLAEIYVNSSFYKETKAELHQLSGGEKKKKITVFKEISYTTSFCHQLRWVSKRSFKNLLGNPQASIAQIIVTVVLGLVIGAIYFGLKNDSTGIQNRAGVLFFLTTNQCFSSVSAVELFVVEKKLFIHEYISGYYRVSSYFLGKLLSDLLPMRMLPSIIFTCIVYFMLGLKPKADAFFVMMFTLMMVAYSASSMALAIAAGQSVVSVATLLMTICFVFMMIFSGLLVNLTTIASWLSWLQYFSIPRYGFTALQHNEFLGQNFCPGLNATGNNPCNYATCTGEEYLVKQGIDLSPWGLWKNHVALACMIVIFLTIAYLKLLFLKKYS

[2] = molecular target: T2, Broad substrate specificity ATP-binding cassette transporter ABCG2 (Homo sapiens, UniProt Q9UNQ0); assay: Inhibition of recombinant human GFP-fused ABCG2 expressed in MDCK2 cells assessed as reduction in Hoechst 33342 efflux preincubated for 30 mins followed by Hoechst 33342 addition measured immediately at 60 sec time interval for 120 mins by fluorescence assay; type: cell-based
T2 sequence (Q9UNQ0 whole entry): T1 sequence (Q9UNQ0 whole entry)
Procedure, shortened: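 Hoechst 33342 accumulation assay: the dye is an ABCG2 substrate whose fluorescence rises when bound to DNA or embedded in membrane. Intracellular accumulation serves as the read-out of transporter inhibition.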

ABCG2 [3] = molecular target: T1, ABCG2; assay: Activation of ABCG2 (unknown origin) ATPase activity expressed in baculovirus infected high five cell membranes assessed as protein Vmax by ascorbic acid/ammonia molybdate reaction-based colorimetric analysis relative to basal control; details: read-out: Vmax
Procedure, shortened: (§1)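 Colorimetric ATPase assay of ABCG2 membranes; activity expressed relative to control. Where data were biphasic, a combined increasing plus decreasing logistic equation with the Hill coefficient fixed at one was fitted, giving an activating and an inactivating K.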

[4] = molecular target: T2, Broad substrate specificity ATP-binding cassette transporter ABCG2; assay: Activation of ABCG2 (unknown origin) ATPase activity expressed in baculovirus infected high five cell membranes by ascorbic acid/ammonia molybdate reaction-based colorimetric analysis; procedure, shortened: as §1
[5] = Cytotoxicity against ABCG2 over-expressing MDCK2 cells assessed as cell growth inhibition after 72 hrs by MTT assay; type: ADME, cell-based, Canis lupus familiaris, MDCK-II; details: dog
[6] = Cytotoxicity against MDCK2 cells assessed as cell growth inhibition after 72 hrs by MTT assay; type: cell-based, Canis lupus familiaris, MDCK-II; details: dog
[7] = Therapeutic index, ratio of GI50 for ABCG2 over-expressing MDCK2 cells to IC50 for recombinant human GFP-fused ABCG2 expressed in MDCK2 cells; type: cell-based
[8] = molecular target: ATP-dependent translocase ABCB1 (Homo sapiens, UniProt P08183); assay: Inhibition of ABCB1 in human A2780adr cells assessed as reduction in calcein AM levels preincubated for 30 mins followed by calcein AM addition measured immediately at 60 sec time interval for 60 mins by fluorescence assay; type: cell-based
Procedure, shortened: (§2)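 Calcein AM assay in A2780adr cells (ABCB1 overexpressing) and H69AR cells (ABCC1 overexpressing). Compounds were screened at 10 µM, with inhibition relative to cyclosporine A as the total-inhibition control.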

ABCB1 = ABCB1 (Homo sapiens, UniProt P08183); assay: Inhibition of ABCB1 in human A2780adr cells assessed as reduction in calcein AM levels at 10 uM preincubated for 30 mins followed by calcein AM addition measured immediately at 60 sec time interval for 60 mins by fluorescence assay relative to Cyclosporine A; type: cell-based; details: probe calcein AM; procedure, shortened: as §2
Chain of ABCB1 (P08183 whole entry): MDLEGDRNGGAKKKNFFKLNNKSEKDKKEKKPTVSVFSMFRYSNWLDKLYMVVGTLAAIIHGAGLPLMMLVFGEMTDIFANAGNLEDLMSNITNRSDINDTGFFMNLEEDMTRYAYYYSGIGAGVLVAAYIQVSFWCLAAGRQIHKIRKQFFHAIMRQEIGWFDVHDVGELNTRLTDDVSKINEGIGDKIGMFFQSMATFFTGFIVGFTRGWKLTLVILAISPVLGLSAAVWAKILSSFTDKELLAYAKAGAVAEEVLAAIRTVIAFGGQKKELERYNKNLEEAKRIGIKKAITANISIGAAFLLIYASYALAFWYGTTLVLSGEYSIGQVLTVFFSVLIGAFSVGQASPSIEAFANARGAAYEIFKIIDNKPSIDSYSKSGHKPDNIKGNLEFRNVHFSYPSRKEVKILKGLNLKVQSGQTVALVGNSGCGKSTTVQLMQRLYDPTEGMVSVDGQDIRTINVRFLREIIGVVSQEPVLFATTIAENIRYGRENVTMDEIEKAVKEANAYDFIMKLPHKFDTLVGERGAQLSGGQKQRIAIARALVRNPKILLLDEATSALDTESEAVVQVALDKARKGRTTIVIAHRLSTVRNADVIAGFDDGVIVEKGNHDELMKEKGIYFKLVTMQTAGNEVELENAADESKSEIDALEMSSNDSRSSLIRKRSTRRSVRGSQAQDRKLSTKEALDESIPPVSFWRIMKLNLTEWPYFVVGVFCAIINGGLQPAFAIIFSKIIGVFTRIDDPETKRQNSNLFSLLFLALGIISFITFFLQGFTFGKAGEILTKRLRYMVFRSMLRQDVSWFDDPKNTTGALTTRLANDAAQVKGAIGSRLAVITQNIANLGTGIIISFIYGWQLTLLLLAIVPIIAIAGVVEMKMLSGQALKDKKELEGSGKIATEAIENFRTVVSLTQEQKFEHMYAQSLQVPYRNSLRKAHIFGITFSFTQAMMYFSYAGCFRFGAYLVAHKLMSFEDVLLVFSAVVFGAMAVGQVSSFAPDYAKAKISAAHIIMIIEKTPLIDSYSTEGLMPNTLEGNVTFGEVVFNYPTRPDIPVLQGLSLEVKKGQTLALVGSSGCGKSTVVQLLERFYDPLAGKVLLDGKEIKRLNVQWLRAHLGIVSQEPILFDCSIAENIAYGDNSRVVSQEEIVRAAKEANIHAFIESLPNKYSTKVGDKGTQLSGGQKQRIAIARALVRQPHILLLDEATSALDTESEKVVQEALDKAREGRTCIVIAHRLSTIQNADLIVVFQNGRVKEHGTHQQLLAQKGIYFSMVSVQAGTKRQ

Chain of ATP-dependent translocase ABCB1 (P08183 whole entry): as above

SMILES | Emax at 2 h (ABCG2 [1]) | IC50 [2] | Emax (ABCG2 [3]) | EC50 ([4]; read-out: EC50) | GI50 at 72 h [5] | GI50 at 72 h [6] | TI [7] | IC50 [8] | inhibition at 1 h, 10 µM (ABCB1) | EC50 [4]
O=[N+]([O-])c1cccc(Nc2nc(-c3ccccn3)nc3ccccc23)c1 | 80 to 110% | 376 nM | 119% | 676 nM | – | – | – | – | – | –
O=[N+]([O-])c1cccc(Nc2nc(-c3ccncc3)nc3ccccc23)c1 | 80 to 110% | 117 nM | 185% | 4 nM | – | – | – | – | – | –
O=[N+]([O-])c1cc(Nc2nc(-c3cccnc3)nc3ccccc23)ccc1O | 80 to 110% | 245 nM | 151% | 7 nM | – | – | – | – | – | –
Fc1cccc(Nc2nc(-c3cccnc3)nc3ccccc23)c1 | 80 to 110% | 156 nM | 140% | 58 nM | 46800 nM | 100000 nM | 300 | – | – | –
O=[N+]([O-])c1cccc(Nc2nc(-c3cccnc3)nc3ccccc23)c1 | 80 to 110% | 105 nM | 154% | 21 nM | 70800 nM | 64600 nM | 615 | – | – | –
Cc1cc(Nc2ccc(C#N)cc2)nc(-c2ccccc2)n1 | 80 to 110% | 128 nM | 140% | 2460 nM | 17800 nM | 28400 nM | 139 | – | – | –
CN(C)c1cccc(Nc2nc(-c3cccnc3)nc3ccccc23)c1 | 80 to 110% | 1200 nM | – | – | 10000 nM | 14100 nM | 8.33 | – | – | –
O=[N+]([O-])c1cc(Nc2nc(-c3ccccc3)nc3ccccc23)ccc1O | 80 to 110% | 81.1 nM | 135% | 20 nM | – | – | 647 | – | – | –
COc1ccc(Nc2nc(-c3cccnc3)nc3ccccc23)cc1OC | 80 to 110% | 753 nM | – | – | – | – | – | 3110 nM | > 25% | –
COc1cccc(Nc2nc(-c3ccccn3)nc3ccccc23)c1 | 80 to 110% | 1630 nM | – | – | – | – | – | 12700 nM | > 25% | –
COc1ccc(Nc2cc(C)nc(-c3ccncc3)n2)cc1 | 80 to 110% | 874 nM | 146% | 85 nM | – | – | – | – | – | –
OCc1cccc(Nc2nc(-c3cccnc3)nc3ccccc23)c1 | 80 to 110% | 810 nM | – | – | – | – | – | – | – | –
Cc1cc(Nc2cccc(C#N)c2)nc(-c2ccccc2)n1 | 80 to 110% | 122 nM | 134% | 2080 nM | – | – | – | – | – | –
Fc1cccc(Nc2nc(-c3ccccc3)nc3ccccc23)c1 | 80 to 110% | 363 nM | 142% | 131 nM | 18000 nM | – | 49.6 | – | – | –
N#Cc1ccc(Nc2nc(-c3ccccc3)nc3ccccc23)cc1 | 80 to 110% | 71.4 nM | – | – | – | – | – | – | – | –
OCc1cccc(Nc2nc(-c3ccncc3)nc3ccccc23)c1 | 80 to 110% | 921 nM | – | – | – | – | – | – | – | –

SMILES | Emax at 2 h (ABCG2 [1]) | IC50 [2] | Emax (ABCG2 [3]) | EC50 ([4]; read-out: EC50) | GI50 at 72 h [5] | GI50 at 72 h [6] | TI [7] | IC50 [8] | inhibition at 1 h, 10 µM (ABCB1) | EC50 [4]
O=C(O)c1ccc(Nc2nc(-c3ccncc3)nc3ccccc23)cc1 | 80 to 110% | 9640 nM | – | – | – | – | – | 3670 nM | > 25% | –
N#Cc1cccc(Nc2nc(-c3ccccn3)nc3ccccc23)c1 | 80 to 110% | 507 nM | 115% | 1530 nM | – | – | – | – | – | –
Cc1cc(Nc2ccccc2)nc(-c2ccccc2)n1 | 80 to 110% | 648 nM | 100% | – | 107000 nM | 136000 nM | 165 | – | – | Not Active
Oc1ccc(Nc2nc(-c3ccccc3)nc3ccccc23)cc1 | 80 to 110% | 211 nM | – | – | 14600 nM | 22600 nM | 69.2 | – | – | –
c1ccc(Nc2nc(-c3ccccc3)nc3ccccc23)cc1 | 80 to 110% | 882 nM | – | – | 26600 nM | 26000 nM | 30.1 | – | – | –
COC(=O)c1cccc(Nc2nc(-c3ccncc3)nc3ccccc23)c1 | 80 to 110% | 405 nM | – | – | – | – | – | 6370 nM | > 25% | –
Oc1ccc(Nc2nc(-c3ccncc3)nc3ccccc23)cc1 | 80 to 110% | 4260 nM | – | – | 55000 nM | 120000 nM | 12.9 | – | – | –
O=S(=O)(F)c1cccc(Nc2nc(-c3ccncc3)nc3ccccc23)c1 | 80 to 110% | 1380 nM | – | – | – | – | – | – | – | –
O=C(O)c1cccc(Nc2nc(-c3ccncc3)nc3ccccc23)c1 | 80 to 110% | 60000 nM | – | – | – | – | – | – | – | –
Cc1cc(Nc2cccc(C#N)c2)nc(-c2ccncc2)n1 | 80 to 110% | 132 nM | 133% | 22 nM | 6920 nM | 9330 nM | 52.4 | – | – | –
Oc1cccc(Nc2nc(-c3ccncc3)nc3ccccc23)c1 | 80 to 110% | 1070 nM | – | – | 9220 nM | 12400 nM | 8.62 | – | – | –
N#Cc1cccc(Nc2nc(-c3ccccc3)nc3ccccc23)c1 | – | – | 145% | 15 nM | 10400 nM | 14200 nM | 146 | – | – | –
COC(=O)c1cccc(Nc2nc(-c3cccnc3)nc3ccccc23)c1 | 80 to 110% | 362 nM | – | – | – | – | – | – | – | –
COc1cccc(Nc2cc(C)nc(-c3ccncc3)n2)c1 | 80 to 110% | 271 nM | 144% | 82 nM | – | – | – | – | – | –
N#Cc1ccc(Nc2nc(-c3cccnc3)nc3ccccc23)cc1 | 80 to 110% | 166 nM | 137% | 4 nM | 79400 nM | 104000 nM | 241 | – | – | –
